Source: ChEMBL document CHEMBL4619737, “Influence of side-chain changes on histone deacetylase inhibitory and cytotoxicity activities of curcuminoid derivatives” (Bioorg Med Chem Lett, 2020)
≈ marks a conversion by molar mass, not a printed value. Calls of active or inactive are those of the source. No cut-off for these calls is given here.

Experiments:
[1] = test system: Vero; test: Cytotoxicity against African green monkey Vero cells assessed as reduction in cell viability incubated for 72 hrs by MTT assay; format: cell-based; settings: Chlorocebus sabaeus
[2] = test system: Vero; test: Cytotoxicity against African green monkey Vero cells assessed as reduction in cell viability incubated for 48 hrs by MTT assay; format: cell-based; settings: Chlorocebus sabaeus
[3] = test system: Vero; test: Cytotoxicity against African green monkey Vero cells assessed as reduction in cell viability incubated for 24 hrs by MTT assay; format: cell-based; settings: Chlorocebus sabaeus
[4] = test system: HeLa; test: Antiproliferative activity against human HeLa cells incubated for 24 hrs by MTT assay; format: functional, cell-based
[5] = test system: HeLa; test: Antiproliferative activity against human HeLa cells incubated for 48 hrs by MTT assay; format: functional, cell-based
[6] = test system: HeLa; test: Antiproliferative activity against human HeLa cells incubated for 72 hrs by MTT assay; format: functional, cell-based
[7] = test system: HCT-116; test: Antiproliferative activity against human HCT116 cells incubated for 24 hrs by MTT assay; format: functional, cell-based; settings: HCT-116, 24 h
[8] = test system: HCT-116; test: Antiproliferative activity against human HCT116 cells incubated for 48 hrs by MTT assay; format: functional, cell-based; settings: HCT-116, 48 h
[9] = test system: HCT-116; test: Antiproliferative activity against human HCT116 cells incubated for 72 hrs by MTT assay; format: functional, cell-based; settings: HCT-116, 72 h
[10] = test system: MCF7; test: Antiproliferative activity against human MCF7 cells incubated for 24 hrs by MTT assay; format: functional, cell-based; settings: MCF7, 24 h
[11] = test system: MCF7; test: Antiproliferative activity against human MCF7 cells incubated for 48 hrs by MTT assay; format: functional, cell-based; settings: MCF7, 48 h
[12] = test system: MCF7; test: Antiproliferative activity against human MCF7 cells incubated for 72 hrs by MTT assay; format: functional, cell-based; settings: MCF7, 72 h
[13] = molecular target: Histone deacetylase (Homo sapiens) (UniProt Q13547+O15379+Q9UBN7+Q92769+Q9UQL6+Q8WUI4+Q9BY41+Q96DB2+P56524+Q9UKV0+Q969S8); test: Inhibition of HDAC in human HCT116 cells assessed as accumulation of acetylated histone H3 levels at 40 ug/ml incubated for 24 hrs by Western blot analysis; format: cell-based; settings: HCT-116
Procedure, shortened: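 HCT116 cells exposed for 24 h to compound at 10–60 μg/mL, with a 1:1 (v/v) absolute ethanol/DMSO vehicle control. Cells were harvested, and extracted proteins were separated by SDS-PAGE. Acetylated H3 was detected by immunoblotting with ERK1/2 as the loading control. Band intensities were quantified by densitometry and expressed as fold relative to the internal control.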

[14] = molecular target: Histone deacetylase 1 (Homo sapiens, UniProt Q13547); test: Inhibition of HDAC1 (unknown origin)
[15] = molecular target: Histone deacetylase 2 (Homo sapiens, UniProt Q92769); test: Inhibition of HDAC2 (unknown origin)
[16] = molecular target: T1, Histone deacetylase 8 (Homo sapiens, UniProt Q9BY41); test: Inhibition of HDAC8 (unknown origin)
T1 sequence (Q9BY41 whole entry): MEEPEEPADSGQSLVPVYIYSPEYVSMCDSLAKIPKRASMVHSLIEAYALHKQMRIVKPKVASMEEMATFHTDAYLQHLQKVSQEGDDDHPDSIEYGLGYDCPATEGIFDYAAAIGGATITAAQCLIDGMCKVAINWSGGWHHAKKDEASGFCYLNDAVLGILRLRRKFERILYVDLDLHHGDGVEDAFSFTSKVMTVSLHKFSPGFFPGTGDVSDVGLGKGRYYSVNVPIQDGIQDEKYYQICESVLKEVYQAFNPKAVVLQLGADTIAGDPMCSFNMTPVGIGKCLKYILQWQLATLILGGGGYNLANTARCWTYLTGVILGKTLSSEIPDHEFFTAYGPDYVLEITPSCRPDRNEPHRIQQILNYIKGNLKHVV

[17] = molecular target: Histone deacetylase; test: Inhibition of HDAC in human HeLa cell nuclear extract using fluor-de-lys as substrate by spectrofluorometric analysis; format: cell-free

Chain of Histone deacetylase 1 (Q13547 whole entry): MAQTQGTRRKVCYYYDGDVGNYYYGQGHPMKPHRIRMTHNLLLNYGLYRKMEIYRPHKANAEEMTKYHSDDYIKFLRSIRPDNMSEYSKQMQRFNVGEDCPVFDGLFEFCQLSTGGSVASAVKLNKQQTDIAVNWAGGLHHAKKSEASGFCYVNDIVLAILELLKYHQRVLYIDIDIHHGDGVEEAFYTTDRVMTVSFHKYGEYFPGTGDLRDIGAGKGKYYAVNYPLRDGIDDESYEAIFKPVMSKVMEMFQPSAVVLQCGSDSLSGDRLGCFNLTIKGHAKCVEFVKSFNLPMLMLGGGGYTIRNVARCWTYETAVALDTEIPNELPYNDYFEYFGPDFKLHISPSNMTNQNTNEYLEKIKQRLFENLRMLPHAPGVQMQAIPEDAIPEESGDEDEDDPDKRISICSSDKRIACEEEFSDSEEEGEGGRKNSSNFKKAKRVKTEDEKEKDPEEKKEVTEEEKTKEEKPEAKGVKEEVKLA
Chain of Histone deacetylase 2 (Q92769 whole entry): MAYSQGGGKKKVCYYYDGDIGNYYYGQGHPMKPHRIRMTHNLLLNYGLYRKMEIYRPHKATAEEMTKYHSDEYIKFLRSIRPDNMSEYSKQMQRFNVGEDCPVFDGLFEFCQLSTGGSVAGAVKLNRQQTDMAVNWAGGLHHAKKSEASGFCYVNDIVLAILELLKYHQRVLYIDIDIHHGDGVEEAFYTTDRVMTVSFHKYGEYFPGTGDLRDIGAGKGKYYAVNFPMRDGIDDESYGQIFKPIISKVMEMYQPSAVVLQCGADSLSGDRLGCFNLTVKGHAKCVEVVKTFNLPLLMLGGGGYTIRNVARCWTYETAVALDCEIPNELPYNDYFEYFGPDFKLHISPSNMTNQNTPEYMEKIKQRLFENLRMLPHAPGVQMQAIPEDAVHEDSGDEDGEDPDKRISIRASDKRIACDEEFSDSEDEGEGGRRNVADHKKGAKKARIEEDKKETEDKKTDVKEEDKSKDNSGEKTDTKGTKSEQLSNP

Compound | IC50 [1] [µg/mL] | IC50 [2] [µg/mL] | IC50 [3] [µg/mL] | IC50 [4] [µg/mL] | IC50 [5] [µg/mL] | IC50 [6] [µg/mL] | IC50 [7] [µg/mL] | IC50 [8] [µg/mL] | IC50 [9] [µg/mL] | IC50 [10] [µg/mL] | IC50 [11] [µg/mL] | IC50 [12] [µg/mL] | inhibition [13] | Ki [14] [µM] | Ki [15] [µM] | Ki [16] [µM] | IC50 [17] [µM]
COc1cc(/C=C/C(=O)CC(=O)/C=C/c2ccc(O)c(OC)c2)ccc1O [CURCUMIN] | 11 (≈ 29.8 µM) | 17.9 (≈ 48.5 µM) | 25 (≈ 67.9 µM) | 5.39 (≈ 14.6 µM) | 3.57 (≈ 9.69 µM) | 3.56 (≈ 9.66 µM) | 3.83 (≈ 10.4 µM) | 2.67 (≈ 7.25 µM) | 2.4 (≈ 6.51 µM) | 2.94 (≈ 7.98 µM) | 2.08 (≈ 5.65 µM) | 2.03 (≈ 5.51 µM) |  |  |  |  | 
COc1cc(/C=C/C(=O)/C=C(O)/C=C/c2ccc(OC(C)C(N)=O)c(OC)c2)ccc1OC(C)C(N)=O (centres undefined) | 18.7 (≈ 36.5 µM) | 25.6 (≈ 50.1 µM) | > 100 | 32.3 (≈ 63.3 µM) | 25.8 (≈ 50.5 µM) | 19.6 (≈ 38.3 µM) | 27.9 (≈ 54.7 µM) | 23.7 (≈ 46.4 µM) | 14.6 (≈ 28.6 µM) | 51.4 (≈ 101 µM) | 38.3 (≈ 75.1 µM) | 30.7 (≈ 60.2 µM) | Active | 0.936 | 0.55 | 0.88 | 
CCC(C)Oc1ccc(/C=C/C(O)=C/C(=O)/C=C/c2ccc(O)c(OC)c2)cc1 (centres undefined) | > 100 | > 100 | > 100 | 55.2 (≈ 140 µM) | 14 (≈ 35.6 µM) | 9.33 (≈ 23.7 µM) | 43.6 (≈ 111 µM) | 8.53 (≈ 21.6 µM) | 7.33 (≈ 18.6 µM) | > 100 | 46.3 (≈ 117 µM) | 18.1 (≈ 45.8 µM) |  | 2.5 | 1.06 | 3.6 | 
CCC(C)Oc1ccc(/C=C/C(=O)/C=C(O)/C=C/c2ccc(OC(C)CC)c(OC)c2)cc1OC (centres undefined) | > 100 | > 100 | > 100 | > 100 | 17.5 (≈ 36.4 µM) | 10.2 (≈ 21.2 µM) | 28.7 (≈ 59.7 µM) | 10.8 (≈ 22.5 µM) | 7.89 (≈ 16.4 µM) | > 100 | 42.1 (≈ 87.6 µM) | 13.9 (≈ 28.9 µM) |  | 20.7 | 7.47 | 10.2 | 
COc1cc(/C=C/C(=O)/C=C(O)/C=C/c2ccc(OCC(=O)O)c(OC)c2)ccc1OCC(=O)O | > 100 | > 100 | > 100 | > 100 | > 100 | > 100 | > 100 | > 100 | > 100 | > 100 | > 100 | > 100 |  | 1.96 | 3.99 | 14.2 | 
COc1cc(CNC(=O)CCCCC(O)CC(C)C)ccc1O (centres undefined) |  |  |  |  |  |  |  |  |  |  |  |  |  |  |  |  | 72
